Laboratory results: ChEMBL document CHEMBL1914438, “Synthesis and biological activity of novel N-cycloalkyl-(cycloalkylaryl)-2-[(3-R-2-oxo-2H-[1,2,4]triazino[2,3-c]quinazoline-6-yl)thio]acetamides” (2011)

Key:
Type in all cases: functional
RPMI-8226 = experiment: Cytotoxicity against human RPMI8226 cells assessed as cell growth at 10^-5 M after 48 hrs by SRB assay; settings: RPMI-8226, 48 h, read-out: Activity
Outline: (§1)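 NCI human tumor cell line panel from nine cancer types. Each line was inoculated and preincubated 24–48 h, then exposed to a single concentration (10^-5 M) for 48 h. Growth was read by sulforhodamine B protein staining, measured spectrophotometrically. Value reported as percent growth of treated cells relative to untreated controls.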

UACC-62 = experiment: Growth inhibition of human UACC62 cells after 48 hrs by SRB assay; settings: UACC-62, 48 h
Outline: (§2)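 NCI 60-cell-line human tumor panel. Cells were inoculated and preincubated for 24–48 h, then exposed continuously to compound for 48 h. Primary screen used a single 10^-5 M concentration. Growth was measured by sulforhodamine B protein staining, read spectrophotometrically, and reported as percent growth versus untreated controls. Selected compounds were also run at five 10-fold dilutions (10^-4 to 10^-8 M) to derive GI50 from time-zero-corrected absorbances.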

HOP-92 = experiment: Growth inhibition of human HOP92 cells after 48 hrs by SRB assay; settings: HOP-92, 48 h
Outline: (§3)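 NCI panel of about 60 human tumor lines, 48 h continuous exposure at five 10-fold dilutions from 10^-4 to 10^-8 M. SRB protein staining was read as absorbance at time zero, in untreated controls and at each concentration. GI50 is the concentration giving 50% lower net protein increase than controls. TGI is where Ti = Tz, and LC50 is 50% protein loss versus start.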

SR [1] = experiment: Growth inhibition of human SR cells after 48 hrs by SRB assay; outline: as §2
HT-29 = experiment: Cytotoxicity against human HT-29 cells assessed as cell growth at 10^-5 M after 48 hrs by SRB assay; settings: HT-29, 48 h, read-out: Activity
Outline: (§4)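 NCI 60-cell-line one-dose primary screen: cells inoculated and preincubated 24–48 h, then test agent added at a single 10^-5 M concentration for a further 48 h. Endpoint is sulforhodamine B protein staining read spectrophotometrically. Reported as percent growth relative to untreated control cells.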

UACC-257 = experiment: Cytotoxicity against human UACC257 cells assessed as cell growth at 10^-5 M after 48 hrs by SRB assay; settings: UACC-257, 48 h, read-out: Activity; outline: as §1
[2] = tested on: Photobacterium leiognathi; experiment: Antibacterial activity against Photobacterium leiognathi Sh1 assessed as inhibition of bacterial luminescence at 0.025 mg/mL after 10 mins by bioluminometry-based acute action test; design: scale not given: the % may be the effect or the level left
Outline: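 Marine P. leiognathi Sh1 (Azov Sea shrimp isolate) diluted in chloride solution to 10^5 cells/mL; compounds suspended in DMSO mixed with 1 mL bacterial suspension. Acute test: 10 min at 25 °C, then bioluminescence measured by bioluminometer as % of compound-free control. Tetracycline reference.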

HCT-15 = experiment: Cytotoxicity against human HCT15 cells assessed as cell growth at 10^-5 M after 48 hrs by SRB assay; settings: HCT-15, 48 h, read-out: Activity; outline: as §4
SR [3] = experiment: Cytotoxicity against human SR cells assessed as cell growth at 10^-5 M after 48 hrs by SRB assay; settings: read-out: Activity; outline: as §1
[4] = tested on: Photobacterium leiognathi; experiment: Antibacterial activity against Photobacterium leiognathi Sh1 assessed as inhibition of bacterial luminescence at 0.1 mg/mL after 10 mins by bioluminometry-based chronic action test; design: scale not given: the % may be the effect or the level left; settings: in the assay text read “after 16 to 18 hrs” for “after 10 mins”
Outline: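 Chronic (growth plus luminescence) test with P. leiognathi Sh1 at 10^5 cells/mL in chloride solution, compounds added in DMSO. After 10 min at 25 °C, growth medium added at 1:50 and the mix incubated 16–18 h at 30 °C. Luminescence then measured by bioluminometer as % of untreated control. Tetracycline reference.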

SK-OV-3 = experiment: Cytotoxicity against human SKOV3 cells assessed as cell growth at 10^-5 M after 48 hrs by SRB assay; settings: SK-OV-3, 48 h, read-out: Activity; outline: as §1
NCI-H23 = experiment: Cytotoxicity against human NCI-H23 cells assessed as cell growth at 10^-5 M after 48 hrs by SRB assay; settings: NCI-H23, 48 h, read-out: Activity; outline: as §1
786-0 = experiment: Cytotoxicity against human 786-0 cells assessed as cell growth at 10^-5 M after 48 hrs by SRB assay; settings: 786-0, 48 h, read-out: Activity; outline: as §4
SNB-19 = experiment: Cytotoxicity against human SNB19 cells assessed as cell growth at 10^-5 M after 48 hrs by SRB assay; settings: SNB-19, 48 h, read-out: Activity; outline: as §1
Staphylococcus aureus = experiment: Antibacterial activity against Staphylococcus aureus assessed as zone of inhibition at 0.5 mg/mL after 24 hrs by stiff-plate agar-diffusion method; settings: read-out: DIZ
U-251 = experiment: Growth inhibition of human U251 cells after 48 hrs by SRB assay; settings: U-251, 48 h; outline: as §2
MOLT-4 = experiment: Growth inhibition of human MOLT4 cells after 48 hrs by SRB assay; settings: MOLT-4, 48 h; outline: as §3
SF-295 = experiment: Cytotoxicity against human SF295 cells assessed as cell growth at 10^-5 M after 48 hrs by SRB assay; settings: SF-295, 48 h, read-out: Activity; outline: as §1
[5] = Growth inhibition of human Hs 578T cells after 48 hrs by SRB assay; outline: as §3
MDA-MB-468 [6] = experiment: Cytotoxicity against human MDA-MB-468 cells assessed as cell growth at 10^-5 M after 48 hrs by SRB assay; settings: MDA-MB-468, 48 h, read-out: Activity; outline: as §4
SNB-75 = experiment: Growth inhibition of human SNB75 cells after 48 hrs by SRB assay; settings: SNB-75, 48 h; outline: as §2
OVCAR-8 = experiment: Cytotoxicity against human OVCAR8 cells assessed as cell growth at 10^-5 M after 48 hrs by SRB assay; settings: OVCAR-8, 48 h, read-out: Activity; outline: as §1
IGROV-1 = experiment: Growth inhibition of human IGROV1 cells after 48 hrs by SRB assay; settings: IGROV-1, 48 h; outline: as §3
MDA-MB-468 [7] = experiment: Growth inhibition of human MDA-MB-468 cells after 48 hrs by SRB assay; settings: MDA-MB-468, 48 h; outline: as §3
RXF 393 = experiment: Cytotoxicity against human RXF393 cells assessed as cell growth at 10^-5 M after 48 hrs by SRB assay; settings: RXF 393, 48 h, read-out: Activity; outline: as §1
CAKI-1 = experiment: Growth inhibition of human Caki1 cells after 48 hrs by SRB assay; settings: CAKI-1, 48 h; outline: as §3
[8] = read-out: pLC50 (the source's name) (converted)

Compound `CCC1C2CCC(C2)C1NC(=O)CSc1nc2ccccc2c2nc(=O)c(-c3ccc(OC)cc3)nn12` (stereo unspecified) has a growth at 10 µM (RPMI-8226) of 47.4%, a GI50 (UACC-62) of 3.55 µM and a CC50 (UACC-62; [8]) greater than 50.1 µM. It also gave a TGI (UACC-62; read-out: pTGI (converted)) of 26.3 µM, a GI50 (HOP-92) of 0.977 µM and a CC50 (HOP-92; [8]) of 25.7 µM. For the same compound, the TGI (HOP-92; read-out: pTGI (converted)) was 3.98 µM, the GI50 (SR [1]) was 1.35 µM and the CC50 (SR [1]; [8]) was greater than 50.1 µM. The TGI (SR [1]; read-out: pTGI (converted)) was 7.41 µM, the growth at 10 µM (HT-29) was 42.8% and the growth at 10 µM (UACC-257) was 55.6%. For the same compound, the Activity [2] was 38.5%, the growth at 10 µM (HCT-15) was 67.9% and the growth at 10 µM (SR [3]) was 7.67%. For the same compound, the Activity [4] was 144%, the growth at 10 µM (SK-OV-3) was -5.12% and the growth at 10 µM (NCI-H23) was 62.8%. For the same compound, the growth at 10 µM (786-0) was 77.7%, the growth at 10 µM (SNB-19) was 39.8% and the zone of inhibition at 500 µg/mL (Staphylococcus aureus) was 0 mm. It also gave a GI50 (U-251) of 1 µM, a CC50 (U-251; [8]) of 5.75 µM and a TGI (U-251; read-out: pTGI (converted)) of 2.29 µM. It also gave a GI50 (MOLT-4) of 1.62 µM, a CC50 (MOLT-4; [8]) greater than 50.1 µM and a TGI (MOLT-4; read-out: pTGI) greater than 50.1 µM. For the same compound, the growth at 10 µM (SF-295) was 69.9%, the GI50 [5] was 3.89 µM and the CC50 [5, 8] was greater than 50.1 µM. It also gave a TGI ([5]; read-out: pTGI (converted)) of 20 µM, a growth at 10 µM (MDA-MB-468 [6]) of -59.5% and a GI50 (SNB-75) of 3.09 µM. It also gave a CC50 (SNB-75; [8]) of 30.9 µM, a TGI (SNB-75; read-out: pTGI (converted)) of 11.5 µM and a growth at 10 µM (OVCAR-8) of 53.1%. For the same compound, the GI50 (IGROV-1) was 2.69 µM, the CC50 (IGROV-1; [8]) was greater than 50.1 µM and the TGI (IGROV-1; read-out: pTGI (converted)) was 36.3 µM. For the same compound, the GI50 (MDA-MB-468 [7]) was 1.35 µM, the CC50 (MDA-MB-468 [7]; [8]) was 30.2 µM and the TGI (MDA-MB-468 [7]; read-out: pTGI (converted)) was 3.98 µM. For the same compound, the growth at 10 µM (RXF 393) was 9.46%, the GI50 (CAKI-1) was 3.72 µM and the CC50 (CAKI-1; [8]) was greater than 50.1 µM. The TGI (CAKI-1; read-out: pTGI (converted)) was 38.9 µM.
